From ChEMBL document CHEMBL5247671, “Design and Synthesis of Pyrazole-Based Macrocyclic Kinase Inhibitors Targeting BMPR2” (ACS Med Chem Lett, 2023)

How the values were obtained:
[1] = target: T1, MAP/microtubule affinity-regulating kinase 4 (Homo sapiens) (UniProt Q96L34); experiment: Inhibition of recombinant MARK4 (unknown origin) at 10 uM by DSF assay relative to staurosporine
T1 sequence (whole entry): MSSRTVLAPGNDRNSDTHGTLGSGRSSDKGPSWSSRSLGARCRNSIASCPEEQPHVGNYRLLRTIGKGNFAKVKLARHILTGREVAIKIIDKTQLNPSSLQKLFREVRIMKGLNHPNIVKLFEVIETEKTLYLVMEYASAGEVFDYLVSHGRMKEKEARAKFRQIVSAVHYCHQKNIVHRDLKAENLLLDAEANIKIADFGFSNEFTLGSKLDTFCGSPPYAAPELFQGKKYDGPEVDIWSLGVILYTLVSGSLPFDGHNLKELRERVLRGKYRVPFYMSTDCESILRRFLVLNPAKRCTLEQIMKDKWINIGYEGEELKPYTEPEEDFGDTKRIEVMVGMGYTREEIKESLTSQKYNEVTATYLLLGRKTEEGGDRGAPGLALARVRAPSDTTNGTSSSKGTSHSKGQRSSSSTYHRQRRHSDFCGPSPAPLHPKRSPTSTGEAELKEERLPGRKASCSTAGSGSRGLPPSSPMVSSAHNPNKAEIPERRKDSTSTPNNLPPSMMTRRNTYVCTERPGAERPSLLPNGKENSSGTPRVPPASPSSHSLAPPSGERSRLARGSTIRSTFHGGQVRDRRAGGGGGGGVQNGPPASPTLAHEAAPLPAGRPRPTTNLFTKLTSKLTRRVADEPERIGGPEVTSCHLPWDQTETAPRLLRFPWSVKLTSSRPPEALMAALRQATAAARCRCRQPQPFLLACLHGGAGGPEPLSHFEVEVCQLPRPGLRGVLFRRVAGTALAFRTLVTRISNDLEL
Procedure, shortened: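 Differential scanning fluorimetry on an in-house panel of 90 recombinant kinases. Stabilization is read as the shift in melting temperature (ΔTm) relative to ligand-free protein. Staurosporine served as the positive control, and binding was also compared against its ΔTm.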

[2] = system: T2, Receptor-type tyrosine-protein kinase FLT3 (Homo sapiens), P36888 [D835V]; experiment: Inhibition of FLT3 D835V mutant (unknown origin) at 1 uM by Kinomescan assay relative to staurosporine
T2 sequence (whole entry): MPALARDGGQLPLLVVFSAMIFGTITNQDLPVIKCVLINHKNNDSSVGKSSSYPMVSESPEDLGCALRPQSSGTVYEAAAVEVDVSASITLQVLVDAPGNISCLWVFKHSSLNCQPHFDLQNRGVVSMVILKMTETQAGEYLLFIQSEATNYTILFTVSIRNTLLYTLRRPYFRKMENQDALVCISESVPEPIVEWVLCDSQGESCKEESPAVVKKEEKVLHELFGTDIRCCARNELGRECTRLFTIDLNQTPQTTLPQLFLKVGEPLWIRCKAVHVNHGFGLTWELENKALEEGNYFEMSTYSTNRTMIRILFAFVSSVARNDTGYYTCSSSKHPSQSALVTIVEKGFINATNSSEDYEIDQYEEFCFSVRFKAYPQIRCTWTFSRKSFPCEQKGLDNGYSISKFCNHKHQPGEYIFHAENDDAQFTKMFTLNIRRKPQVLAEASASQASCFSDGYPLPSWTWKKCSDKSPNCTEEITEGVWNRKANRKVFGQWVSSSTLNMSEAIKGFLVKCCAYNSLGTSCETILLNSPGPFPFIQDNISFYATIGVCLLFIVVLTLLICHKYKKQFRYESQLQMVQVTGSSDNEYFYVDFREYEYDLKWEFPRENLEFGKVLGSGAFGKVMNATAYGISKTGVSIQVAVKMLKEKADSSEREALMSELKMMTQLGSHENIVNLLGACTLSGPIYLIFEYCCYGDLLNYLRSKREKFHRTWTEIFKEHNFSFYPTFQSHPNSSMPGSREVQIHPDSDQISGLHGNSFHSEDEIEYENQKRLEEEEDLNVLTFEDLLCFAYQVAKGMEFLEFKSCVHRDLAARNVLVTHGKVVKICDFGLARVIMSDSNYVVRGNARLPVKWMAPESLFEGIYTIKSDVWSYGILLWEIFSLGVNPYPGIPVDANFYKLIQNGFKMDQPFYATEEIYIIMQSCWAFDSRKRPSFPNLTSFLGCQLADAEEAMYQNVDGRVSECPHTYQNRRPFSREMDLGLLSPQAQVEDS

[3] = target: Glycogen synthase kinase-3 alpha (Homo sapiens, UniProt P49840); experiment: Inhibition of GSK3A (unknown origin) assessed as residual activity at 1 uM by Kinomescan assay relative to staurosporine
Glycogen synthase kinase-3 alpha, sequence (P49840 2-483 limits assumed): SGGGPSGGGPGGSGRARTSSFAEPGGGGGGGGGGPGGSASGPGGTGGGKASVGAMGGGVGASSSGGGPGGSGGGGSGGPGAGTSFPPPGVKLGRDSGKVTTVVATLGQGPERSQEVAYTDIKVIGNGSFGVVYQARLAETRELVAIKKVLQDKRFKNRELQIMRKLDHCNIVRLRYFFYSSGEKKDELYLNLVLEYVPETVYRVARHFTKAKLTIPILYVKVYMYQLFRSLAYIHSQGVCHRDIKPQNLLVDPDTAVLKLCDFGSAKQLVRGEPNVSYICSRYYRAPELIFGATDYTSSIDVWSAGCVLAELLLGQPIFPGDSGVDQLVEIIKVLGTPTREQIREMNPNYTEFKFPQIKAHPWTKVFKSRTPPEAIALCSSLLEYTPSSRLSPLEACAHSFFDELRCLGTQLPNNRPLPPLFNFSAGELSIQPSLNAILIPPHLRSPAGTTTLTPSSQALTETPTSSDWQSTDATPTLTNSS

[4] = target: T3, Bone morphogenetic protein receptor type-2 (Homo sapiens) (UniProt Q13873); experiment: Binding affinity to BMPR2 (unknown origin) assessed as change in enthalpy by ITC assay
T3 sequence (whole entry): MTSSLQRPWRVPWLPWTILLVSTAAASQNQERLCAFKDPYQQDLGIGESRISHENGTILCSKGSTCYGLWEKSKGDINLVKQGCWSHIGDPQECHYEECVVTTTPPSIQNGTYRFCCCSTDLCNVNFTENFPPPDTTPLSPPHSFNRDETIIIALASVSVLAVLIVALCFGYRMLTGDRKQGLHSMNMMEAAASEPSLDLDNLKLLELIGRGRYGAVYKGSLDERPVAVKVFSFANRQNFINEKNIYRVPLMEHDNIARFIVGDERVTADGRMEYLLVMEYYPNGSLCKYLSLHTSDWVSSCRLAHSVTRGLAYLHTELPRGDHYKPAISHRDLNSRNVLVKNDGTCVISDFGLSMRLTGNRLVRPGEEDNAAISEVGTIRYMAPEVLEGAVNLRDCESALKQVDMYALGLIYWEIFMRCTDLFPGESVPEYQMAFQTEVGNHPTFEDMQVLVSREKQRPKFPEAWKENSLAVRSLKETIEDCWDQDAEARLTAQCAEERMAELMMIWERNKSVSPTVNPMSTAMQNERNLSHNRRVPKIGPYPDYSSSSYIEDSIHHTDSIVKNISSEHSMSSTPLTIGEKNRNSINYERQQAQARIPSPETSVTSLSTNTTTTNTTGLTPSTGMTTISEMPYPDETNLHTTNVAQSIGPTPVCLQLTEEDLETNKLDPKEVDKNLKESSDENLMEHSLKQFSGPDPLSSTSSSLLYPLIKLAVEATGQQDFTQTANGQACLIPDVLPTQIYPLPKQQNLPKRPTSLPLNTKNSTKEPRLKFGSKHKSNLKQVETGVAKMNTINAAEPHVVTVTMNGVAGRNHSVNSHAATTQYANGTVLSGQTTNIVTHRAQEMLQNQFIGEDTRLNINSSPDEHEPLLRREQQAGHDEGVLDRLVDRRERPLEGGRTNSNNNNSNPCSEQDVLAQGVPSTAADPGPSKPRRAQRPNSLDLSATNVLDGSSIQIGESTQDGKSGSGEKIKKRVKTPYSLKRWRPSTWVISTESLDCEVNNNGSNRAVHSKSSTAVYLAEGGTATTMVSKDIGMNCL
Procedure, shortened: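 Binding measured by isothermal titration calorimetry against the recombinant BMPR2 kinase domain. Thermodynamic binding parameters, including the dissociation constant, were derived from the titration data.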

inhibition [1]: 23%
inhibition [2]: 4.5%
Activity [3]: 16%
deltaH [4]: -8.41 kcal/mol
SMILES: O=C1NCCc2ccc(cc2)Nc2nccc(n2)Nc2cc1[nH]n2
